Laboratory results reported in ChEMBL document CHEMBL1833929, “Design, synthesis and anticancer activity of novel dihydrobenzofuro[4,5-b][1,8]naphthyridin-6-one derivatives” (Bioorg Med Chem Lett, 2011).

Legend:
[1] = Cytotoxicity against human MCF7/ADR cells after 24 hrs by MTT assay; assay type: functional, cell-based; details: NCI/ADR-RES
Procedure, shortened: (§1)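 Cells kept in RPMI-1640 with 10% heat-inactivated FBS, 1.25 mM HEPES and 1% penicillin/streptomycin. Seeded at 2×10^3 cells/well and grown 48 h, then treated with a range of concentrations for 24 or 48 h. MTT (5 mg/mL) added for 4 h at 37 °C, formazan dissolved in DMSO, absorbance read at 540 nm. Triplicate. IC50 from log concentration vs % viability loss; doxorubicin reference.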

[2] = Cell cycle arrest in human MCF7/ADR cells assessed as accumulation at G2/M phase at 5 uM after 48 hrs using propidium iodide staining by flow cytometry (reference value: 22.51 +/- 1.5 %); assay type: functional, cell-based; details: NCI/ADR-RES
Procedure, shortened: (§2)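 MCF-7/ADR cells exposed to test agent for 48 h, collected, washed and suspended in cold PBS. Fixed in chilled 75% methanol, then stained with PI solution (100 µg/mL RNase, 10 µg/mL PI in PBS). Phase distribution (G1, S, G2/M) determined by flow cytometry. Mean ± SEM of three independent experiments; one-way ANOVA with Newman–Keuls post hoc test, p<0.05.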

LNCaP [3] = test: Cytotoxicity against androgen receptor-positive human LNCAP cells after 24 hrs by MTT assay; assay type: functional, cell-based; procedure, shortened: as §1
DU-145 [4] = test: Cytotoxicity against human DU145 cells after 48 hrs by MTT assay; assay type: functional, cell-based; details: DU-145, 48 h; procedure, shortened: as §1
PC-3 [5] = test: Cytotoxicity against androgen receptor-negative human PC3 cells after 24 hrs by MTT assay; assay type: functional, cell-based; details: PC-3, 24 h; procedure, shortened: as §1
[6] = Cell cycle arrest in human MCF7/ADR cells assessed as accumulation at S phase at 5 uM after 48 hrs using propidium iodide staining by flow cytometry (reference value: 15.34 +/- 0.98 %); assay type: functional, cell-based; details: NCI/ADR-RES; procedure, shortened: as §2
[7] = Cell cycle arrest in human MCF7/ADR cells assessed as accumulation at G1 phase at 5 uM after 48 hrs using propidium iodide staining by flow cytometry (reference value: 62.15 +/- 3.14 %); assay type: functional, cell-based; details: NCI/ADR-RES; procedure, shortened: as §2
[8] = Cytotoxicity against human MCF7/ADR cells after 48 hrs by MTT assay; assay type: functional, cell-based; details: NCI/ADR-RES; procedure, shortened: as §1
PC-3 [9] = test: Cytotoxicity against androgen receptor-negative human PC3 cells after 48 hrs by MTT assay; assay type: functional, cell-based; details: PC-3, 48 h; procedure, shortened: as §1
DU-145 [10] = test: Cytotoxicity against human DU145 cells after 24 hrs by MTT assay; assay type: functional, cell-based; details: DU-145, 24 h; procedure, shortened: as §1
LNCaP [11] = test: Cytotoxicity against androgen receptor-positive human LNCAP cells after 48 hrs by MTT assay; assay type: functional, cell-based; procedure, shortened: as §1
[12] = Cell cycle arrest in human MCF7/ADR cells assessed as accumulation at S phase at 0.1 uM after 48 hrs using propidium iodide staining by flow cytometry (reference value: 15.34 +/- 0.98 %); assay type: functional, cell-based; details: NCI/ADR-RES; procedure, shortened: as §2
MCF7 [13] = test: Ratio of doxorubicin IC50 to compound IC50 for estrogen receptor-positive human MCF7 cells after 48 hrs by MTT assay; assay type: functional
[14] = Cell cycle arrest in human MCF7/ADR cells assessed as accumulation at G1 phase at 0.1 uM after 48 hrs using propidium iodide staining by flow cytometry (reference value: 62.15 +/- 3.14 %); assay type: functional, cell-based; details: NCI/ADR-RES; procedure, shortened: as §2
NCI/ADR-RES = test: Ratio of IC50 for androgen receptor-negative human PC3 cells to IC50 for human MCF7/ADR cells; assay type: functional
[15] = Cell cycle arrest in human MCF7/ADR cells assessed as accumulation at G2/M phase at 0.05 uM after 48 hrs using propidium iodide staining by flow cytometry (reference value: 22.51 +/- 1.5 %); assay type: functional, cell-based; details: NCI/ADR-RES; procedure, shortened: as §2
[16] = Cell cycle arrest in human MCF7/ADR cells assessed as accumulation at G1 phase at 0.05 uM after 48 hrs using propidium iodide staining by flow cytometry (reference value: 62.15 +/- 3.14 %); assay type: functional, cell-based; details: NCI/ADR-RES; procedure, shortened: as §2
MCF7 [17] = test: Cytotoxicity against estrogen receptor-positive human MCF7 cells after 48 hrs by MTT assay; assay type: functional, cell-based; details: MCF7, 48 h; procedure, shortened: as §1
[18] = Cell cycle arrest in human MCF7/ADR cells assessed as accumulation at S phase at 0.2 uM after 48 hrs using propidium iodide staining by flow cytometry (reference value: 15.34 +/- 0.98 %); assay type: functional, cell-based; details: NCI/ADR-RES; procedure, shortened: as §2
[19] = Cell cycle arrest in human MCF7/ADR cells assessed as accumulation at S phase at 0.05 uM after 48 hrs using propidium iodide staining by flow cytometry (reference value: 15.34 +/- 0.98 %); assay type: functional, cell-based; details: NCI/ADR-RES; procedure, shortened: as §2
[20] = Cell cycle arrest in human MCF7/ADR cells assessed as accumulation at G1 phase at 0.2 uM after 48 hrs using propidium iodide staining by flow cytometry (reference value: 62.15 +/- 3.14 %); assay type: functional, cell-based; details: NCI/ADR-RES; procedure, shortened: as §2
[21] = Cell cycle arrest in human MCF7/ADR cells assessed as accumulation at G2/M phase at 0.1 uM after 48 hrs using propidium iodide staining by flow cytometry (reference value: 22.51 +/- 1.5 %); assay type: functional, cell-based; details: NCI/ADR-RES; procedure, shortened: as §2
[22] = Cell cycle arrest in human MCF7/ADR cells assessed as accumulation at G2/M phase at 0.2 uM after 48 hrs using propidium iodide staining by flow cytometry (reference value: 22.51 +/- 1.5 %); assay type: functional, cell-based; details: NCI/ADR-RES; procedure, shortened: as §2
MCF7 [23] = test: Ratio of IC50 for androgen receptor-negative human PC3 cells to IC50 for estrogen receptor-positive human MCF7 cells; assay type: functional
MCF7 [24] = test: Cytotoxicity against estrogen receptor-positive human MCF7 cells after 24 hrs by MTT assay; assay type: functional, cell-based; details: MCF7, 24 h; procedure, shortened: as §1
LNCaP [25] = test: Ratio of IC50 for androgen receptor-negative human PC3 cells to IC50 for androgen receptor-positive human LNCAP cells; assay type: functional
DU-145 [26] = test: Ratio of IC50 for androgen receptor-negative human PC3 cells to IC50 for human DU145 cells; assay type: functional

Compound | IC50 [1] | IC50 (LNCaP [3]) | IC50 (DU-145 [4]) | IC50 (PC-3 [5]) | IC50 [8] | IC50 (PC-3 [9]) | IC50 (DU-145 [10]) | IC50 (LNCaP [11]) | Activity [12] | Activity [14] | Activity [15] | Activity [16] | IC50 (MCF7 [17]) | Activity [18] | Activity [19] | Activity [20] | Activity [21] | Activity [22] | IC50 (MCF7 [24]) | also measured
COc1cccc2c1C(=O)c1c(O)c3c(c(O)c1C2=O)C[C@@](O)(C(=O)CO)C[C@@H]3O[C@H]1C[C@H](N)[C@H](O)[C@H](C)O1 [DOXORUBICIN] | > 20 µM | 7.42 µM | 0.58 µM | 4.1 µM | 13.6 µM | 1.22 µM | 6.24 µM | 1.66 µM | – | – | – | – | – | – | – | – | – | – | – | Activity [2]: 24.6%; Activity [6]: 21.9%; Activity [7]: 53.3%
COc1cc2c(c3c1c(=O)c1cccnc1n3C)C[C@H]([C@]1(C)CO1)O2 (racemic) | 2.21 µM | 2.48 µM | 0.84 µM | 4.67 µM | 0.92 µM | 2.15 µM | 2.36 µM | 0.86 µM | 13.6% | 64.6% | 20.5% | 68.4% | 1.02 µM | 16.6% | 11.2% | 55.2% | 21.8% | 28.3% | 1.84 µM | Ratio IC50 (MCF7 [13]): 1.5; Ratio IC50 (NCI/ADR-RES): 2; Ratio IC50 (MCF7 [23]): 2; Ratio IC50 (LNCaP [25]): 2; Ratio IC50 (DU-145 [26]): 2
COc1cc2c(c3c1c(=O)c1cccnc1n3C)C[C@H]([C@@]1(C)CO1)O2 (racemic) | 0.49 µM | 0.48 µM | 0.15 µM | 0.56 µM | 0.15 µM | 0.3 µM | 0.55 µM | 0.14 µM | 8.97% | 57.4% | 24.1% | 63.5% | 0.26 µM | 7.68% | 12.4% | 51.2% | 33.7% | 41.1% | 0.66 µM | –
